Experimental data pooled from the literature.
Compare with care: the assays were run in different laboratories.
CDK5: Cyclin-dependent kinase 5 (CDK5, Homo sapiens, UniProt Q00535)
CDK5 with p25: Cyclin-dependent kinase 5, with p25 (CDK5, Homo sapiens, UniProt Q00535)

| Compound | target | assay | setting | endpoint | result |
| --- | --- | --- | --- | --- | --- |
| C[C@]1(O)CCCN(c2nc(Nc3ccc(S(=O)(=O)N[C@H]4CC[C@H](CN5CCN(c6ccc(C7CCC(=O)NC7=O)cc6F)CC5)CC4)cc3Cl)ncc2C(F)(F)F)C1 (stereo partly shown) | CDK5 | binding, competition with immobilised ligand | 1 µM | remaining binding | 72% |
| Cc1ccc(NC(=O)c2ccnc(C(F)(F)F)c2)cc1-c1cc(OCCO)nc(N2CCOCC2)c1 | CDK5 | binding, competition with immobilised ligand | 1 µM | remaining binding | 95% |
| C[C@]1(O)CCCN(c2nc(Nc3ccc(S(=O)(=O)N[C@H]4CC[C@H](CN5CCN(c6ccc(C7CCC(=O)NC7=O)cc6F)CC5)CC4)cc3F)ncc2C(F)(F)F)C1 (stereo partly shown) | CDK5 | binding, competition with immobilised ligand | 1 µM | remaining binding | 59% |
| CC(C)S(=O)(=O)c1ccc2nccc(Nc3ccc4sc(C5CCCC5)nc4c3)c2c1 | CDK5 with p25 | enzyme activity, inhibitor | 1 µM | activity vs control | 97.5% |
| CO[C@@H]1[C@H](N(C)C(=O)c2ccccc2)C[C@H]2O[C@]1(C)n1c3ccccc3c3c4c(c5c6ccccc6n2c5c31)C(=O)NC4 | CDK5 | enzyme activity, inhibitor | 1 µM | inhibition | 0% |
| C1=C/COCc2cc(ccc2OCCN2CCCC2)Nc2nccc(n2)-c2cccc(c2)COC/1 | CDK5 | binding | 0.1 µM | remaining binding | 100% |
| COc1ccc2[nH]c3c4[nH]c5ccc(OC)cc5c4c4c(c3c2c1)C(=O)NC4=O | CDK5 | binding, competition with immobilised ligand | 1 µM | remaining binding | 75% |
| COc1ccc2oc(-c3ccc4nc(N)oc4c3)c/c(=N\c3ccccc3NC(=O)CCN)c2c1 | CDK5 with p25 | binding | 1 µM | remaining binding | 102% |
| CC#CC(=O)N1CCC[C@H]1c1nc(-c2ccc(C(=O)Nc3ccccn3)cc2)c2c(N)nccn12 | CDK5 | enzyme activity, inhibitor | 1 µM | inhibition | 0% |
| CCCCC(=O)Nc1ccc(-c2ccc3ncn(CCC)c(=O)c3c2)cn1 | CDK5 | binding, competition with immobilised ligand | 0.5 µM | remaining binding | 78% |
